Calls of active or inactive are those of the source. No cut-off for these calls is given here.
Columns and labels:
[1] = Inhibition of protein A binding to horseradish peroxidase-conjugated human IgG in PBS solution by Protein A human IgG competitive ELISA
Procedure, shortened: (§1)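 Plate wells coated overnight at 4 °C with protein A (0.8 ug/well), washed with PBS, and blocked with 2% BSA for 1 h at 37 °C. Compound diluted in PBS or PBS–20% DMSO was added with HRP-conjugated human IgG and incubated 1 h at 37 °C. After washing, bound HRP-IgG was developed with ABTS for 20 min in the dark at room temperature and read at 405 nm. IC50 is the concentration inhibiting 50% binding.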

[2] = Inhibition of protein A binding to horseradish peroxidase-conjugated human IgG in 20% DMSO/PBS solution by Protein A human IgG competitive ELISA; procedure, shortened: as §1
[3] = test system: Mus musculus; assay: Reduction of anti-dsDNA antibody levels in NZB/NZW-F1 mouse systemic lupus erythematosus model at 50 mg/kg, iv administered once weekly starting from week 12 relative to untreated control; assay type: functional
Procedure, shortened: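 NZB/NZW F1 hybrid mice were given 50 mg/kg intravenously once weekly from week 12, against vehicle-treated controls. Serum anti-dsDNA autoantibodies were measured by a literature method, and total IgG was also monitored.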

[4] = target: T1, Low affinity immunoglobulin gamma Fc region receptor II-a (Homo sapiens, UniProt P12318); assay: Inhibition of heat aggregated human IgG binding to human Fc-gamma-R2a
T1 sequence (P12318 whole entry): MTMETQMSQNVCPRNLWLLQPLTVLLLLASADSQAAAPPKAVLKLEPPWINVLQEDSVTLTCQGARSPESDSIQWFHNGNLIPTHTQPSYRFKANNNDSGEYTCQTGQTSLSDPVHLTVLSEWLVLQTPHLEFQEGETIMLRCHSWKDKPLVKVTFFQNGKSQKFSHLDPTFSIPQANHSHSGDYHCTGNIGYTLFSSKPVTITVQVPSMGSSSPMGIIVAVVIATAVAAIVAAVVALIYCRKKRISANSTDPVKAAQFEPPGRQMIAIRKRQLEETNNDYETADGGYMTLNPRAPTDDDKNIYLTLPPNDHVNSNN

[5] = target: Low affinity immunoglobulin gamma Fc region receptor III-B (Homo sapiens, UniProt O75015); assay: Inhibition of heat aggregated human IgG binding to human Fc-gamma-R3b
Sequence of Low affinity immunoglobulin gamma Fc region receptor III-B (O75015 whole entry): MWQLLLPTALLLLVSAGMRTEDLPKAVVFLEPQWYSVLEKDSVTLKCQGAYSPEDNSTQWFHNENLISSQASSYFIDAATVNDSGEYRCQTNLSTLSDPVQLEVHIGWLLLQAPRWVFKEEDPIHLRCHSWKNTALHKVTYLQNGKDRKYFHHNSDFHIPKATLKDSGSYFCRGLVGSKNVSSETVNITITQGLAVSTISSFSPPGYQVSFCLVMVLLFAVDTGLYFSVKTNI

[6] = test system: Mus musculus; assay: Reduction of antibody immune complexes in NZB/NZW-F1 mouse systemic lupus erythematosus model at 50 mg/kg, iv administered once weekly starting from week 12 relative to untreated control; assay type: functional, organism-based; design: dose 50 mg/kg
[7] = Inhibition of protein A binding to heat aggregated human IgG
[8] = test system: Mus musculus; assay: Reduction of immune complex deposits in homozygous fas mutant MRL/lpr mouse systemic lupus erythematosus model at 50 mg/kg, iv administered once weekly for 5 consecutive weeks between 18 and 22 weeks by electron microscopy; assay type: functional, organism-based; design: dose 50 mg/kg
Procedure, shortened: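 MRL/lpr mice (homozygous fas mutation) received 50 mg/kg or vehicle intravenously once a week for 5 consecutive weeks, between weeks 18 and 22. Mice were then sacrificed, and immune complex deposition in kidney tissue was recorded by electron microscopy.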

Row | Structure (SMILES) | IC50 ([1]; read-out: IC50) [nM] | other results
1 | Nc1cccc(Nc2nc(NCCO)nc(Nc3ccc4c(c3)CCN4c3nc(NCCO)nc(Nc4cccc(N)c4)n3)n2)c1 | 80 | –
2 | CN(C)CCNc1nc(Nc2ccc(CCNc3nc(NCCO)nc(Nc4cccc(N)c4)n3)cc2)nc(Nc2cccc(N)c2)n1 | 89 | –
3 | CN1CCN(c2nc(Nc3ccc(CCNc4nc(NCCO)nc(Nc5cccc(N)c5)n4)cc3)nc(Nc3cccc(N)c3)n2)CC1 | 59 | –
4 | Nc1cccc(Nc2nc(NCCO)nc(NCCc3ccc(Nc4nc(NCCc5cccc(O)c5)nc(Nc5cccc(N)c5)n4)cc3)n2)c1 | 118 | –
5 | Nc1cccc(Nc2nc(NCCO)nc(NCCc3ccc(Nc4nc(NCCO)nc(Nc5ccc(F)cc5)n4)cc3)n2)c1 | 361 | IC50 ([2]; read-out: IC50): 204 nM
6 | CS(=O)(=O)c1cccc(Nc2nc(NCCO)nc(Nc3ccc(CCNc4nc(NCCO)nc(Nc5cccc(N)c5)n4)cc3)n2)c1 | 243 | IC50 ([2]; read-out: IC50): 192 nM
7 | Nc1cccc(Nc2nc(NCCO)nc(NCCc3ccc(Nc4nc(NCCO)nc(Nc5cccc(N)c5)n4)cc3)n2)c1 | 84 | IC50 ([2]; read-out: IC50): 144 nM
8 | Nc1cccc(Nc2nc(NCCO)nc(NCCCNc3nc(NCCO)nc(Nc4cccc(N)c4)n3)n2)c1 | 56 | –
9 | CC(Nc1nc(NCCO)nc(Nc2cccc(N)c2)n1)c1ccc(Nc2nc(NCCO)nc(Nc3cccc(N)c3)n2)cc1 (stereo unspecified) | – | IC50 [1]: Not Active
10 | Nc1cccc(Nc2nc(NCCO)nc(NCCc3ccc(Nc4nc(NCCc5ccccc5N)nc(Nc5cccc(N)c5)n4)cc3)n2)c1 | 185 | –
11 | Nc1cccc(Nc2nc(NCCO)nc(NCCc3ccc(Nc4nc(NCCc5ccc(O)cc5)nc(Nc5cccc(N)c5)n4)cc3)n2)c1 | – | IC50 [1]: Not Active
12 | Nc1cccc(Nc2nc(NCCO)nc(NCC(O)CNc3nc(NCCO)nc(Nc4cccc(N)c4)n3)n2)c1 | 56 | –
13 | Nc1cccc(Nc2nc(NCCO)nc(NCCNc3nc(NCCO)nc(Nc4cccc(N)c4)n3)n2)c1 | 58 | –
14 | Nc1cccc(Nc2nc(NCCO)nc(NCCc3ccc(Nc4nc(NCC(O)c5cccc(N)c5)nc(Nc5cccc(N)c5)n4)cc3)n2)c1 (stereo unspecified) | 130 | –
15 | Nc1cccc(Nc2nc(NCCO)nc(NCCc3ccc(Nc4nc(NCCO)nc(NCCO)n4)cc3)n2)c1 | 94 | IC50 ([2]; read-out: IC50): 81 nM
16 | Nc1cccc(Nc2nc(NCCO)nc(NCCc3ccc(Nc4nc(Nc5cccc(N)c5)nc(Nc5cccc(N)c5)n4)cc3)n2)c1 | 56 | –
17 | Nc1cccc(CCNc2nc(Nc3ccc(CCNc4nc(NCCO)nc(Nc5cccc(N)c5)n4)cc3)nc(Nc3cccc(N)c3)n2)c1 | 119 | –
18 | Nc1cccc(Nc2nc(NCCO)nc(NCCc3ccc(Nc4nc(NCCO)nc(Nc5ccc(Cl)cc5)n4)cc3)n2)c1 | 841 | IC50 ([2]; read-out: IC50): 893 nM

Row | Structure (SMILES) | IC50 ([1]; read-out: IC50) [nM] | other results
19 | NCCNc1nc(NCCO)nc(Nc2ccc(CCNc3nc(NCCO)nc(Nc4cccc(N)c4)n3)cc2)n1 | 410 | IC50 ([2]; read-out: IC50): 749 nM
20 | Nc1cccc(Nc2nc(NCCO)nc(NCCOCCNc3nc(NCCO)nc(Nc4cccc(N)c4)n3)n2)c1 | 70 | IC50 ([2]; read-out: IC50): 5190 nM
21 | Nc1cccc(Nc2nc(NCCO)nc(Nc3ccc(Nc4nc(NCCO)nc(Nc5cccc(N)c5)n4)cc3)n2)c1 | 157 | –
22 | CN(C)c1nc(Nc2ccc(CCNc3nc(NCCO)nc(Nc4cccc(N)c4)n3)cc2)nc(Nc2cccc(N)c2)n1 | 89 | –
23 | Nc1cccc(Nc2nc(NCCO)nc(NCCc3ccc(Nc4nc(Nc5cccc(N)c5)nc(NC5CCNC5)n4)cc3)n2)c1 (stereo unspecified) | 233 | –
24 | Nc1cccc(Nc2nc(NCCO)nc(NCCc3ccc(Nc4nc(NCCO)nc(Nc5cccc(F)c5)n4)cc3)n2)c1 | 382 | IC50 ([2]; read-out: IC50): 209 nM
25 | Nc1cccc(Nc2nc(NCCO)nc(NCCCCNc3nc(NCCO)nc(Nc4cccc(N)c4)n3)n2)c1 | 187 | –
26 | Nc1cccc(Nc2nc(NCCO)nc(NCCc3ccc(Nc4nc(NCCc5ccccc5)nc(Nc5cccc(N)c5)n4)cc3)n2)c1 | 449 | –
27 | Nc1cccc(Nc2nc(NCCO)nc(NCCc3ccc(Nc4nc(NCCc5ccc(F)cc5)nc(Nc5cccc(N)c5)n4)cc3)n2)c1 | 531 | –
28 | OCCNc1nc(NCCc2ccc(Nc3nc(NCCO)nc(Nc4ccccc4F)n3)cc2)nc(Nc2ccccc2F)n1 | – | IC50 [1]: Not Active; IC50 [2]: Not Active
29 | N=C(N)CCNc1nc(NCCO)nc(NCCc2ccc(Nc3nc(NCCO)nc(Nc4cccc(F)c4)n3)cc2)n1 | – | IC50 [1]: Not Active; IC50 [2]: Not Active
30 | CN(C)c1ccc(CCNc2nc(Nc3ccc(CCNc4nc(NCCO)nc(Nc5cccc(N)c5)n4)cc3)nc(Nc3cccc(N)c3)n2)cc1 | 695 | –
31 | Nc1ccc(CCNc2nc(Nc3ccc(CCNc4nc(NCCO)nc(Nc5cccc(N)c5)n4)cc3)nc(Nc3cccc(N)c3)n2)cc1 | 54 | fold change (FC) [3]: 2; IC50 [4]: 12000 nM; IC50 [5]: 57000 nM; Activity [6]: Active; IC50 [7]: 83 nM; Activity [8]: Active
32 | CC(C)(CNc1nc(NCCO)nc(Nc2cccc(N)c2)n1)CNc1nc(NCCO)nc(Nc2cccc(N)c2)n1 | 41 | –
33 | Nc1cccc(Nc2nc(NCCO)nc(Nc3cccc(Nc4nc(NCCO)nc(Nc5cccc(N)c5)n4)c3)n2)c1 | 293 | –
34 | Nc1cccc(Nc2nc(NCCO)nc(NCCc3cccc(Nc4nc(NCCO)nc(Nc5cccc(N)c5)n4)c3)n2)c1 | – | IC50 [1]: Not Active
35 | Nc1cccc(CNc2nc(Nc3ccc(CCNc4nc(NCCO)nc(Nc5cccc(N)c5)n4)cc3)nc(Nc3cccc(N)c3)n2)c1 | 141 | –
